Data reported in ChEMBL document CHEMBL4316609, “Chemical synthesis and functional characterization of a new class of ceramide analogues as anti-cancer agents” (Bioorg Med Chem, 2019).
Active and inactive are the calls of the source. The rule behind the calls is not given here.

Columns and labels:
Type in all cases: functional, cell-based
SiHa = assay: Cytotoxicity against human SiHa cells measured after 48 hrs by MTT assay
Summary of the method: (§1)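 Seeded at 7x10^3 cells/well and allowed 24 h to attach. Compounds added at final 0 to 200 μM and incubated 48 h. Viability read by MTT. IC50 taken as the concentration giving 50% growth inhibition; mean ± SD, N = 4.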

LS-411N = assay: Potentiation of TRAIL-induced cytotoxicity against human LS411N cells assessed as reduction in cell growth at cytotoxic IC50 measured after 48 hrs by MTT assay
Summary of the method: (§2)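 Viability read by MTT. Growth inhibition calculated as OD570 of untreated minus OD570 of treated cells; mean and SD.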

HeLa = assay: Potentiation of TRAIL-induced cytotoxicity against human HeLa cells assessed as reduction in cell growth at cytotoxic IC50 measured after 48 hrs by MTT assay; summary of the method: as §2
MCF7 [1] = assay: Cytotoxicity against human MCF7 cells measured after 48 hrs by MTT assay; details: MCF7, 48 h; summary of the method: as §1
HepG2 [2] = assay: Potentiation of TRAIL-induced cytotoxicity against human HepG2 cells assessed as reduction in cell growth at cytotoxic IC50 measured after 48 hrs by MTT assay; summary of the method: as §2
[3] = Cytotoxicity against human SA cells measured after 48 hrs by MTT assay; details: +SA cell; summary of the method: as §1
SW-620 [4] = assay: Potentiation of TRAIL-induced cytotoxicity against human SW620 cells assessed as reduction in cell growth at cytotoxic IC50 measured after 48 hrs by MTT assay; summary of the method: as §2
MCF7 [5] = assay: Potentiation of TRAIL-induced cytotoxicity against human MCF7 cells assessed as reduction in cell growth at cytotoxic IC50 measured after 48 hrs by MTT assay; summary of the method: as §2
HepG2 [6] = assay: Cytotoxicity against human HepG2 cells measured after 48 hrs by MTT assay; details: HepG2, 48 h; summary of the method: as §1
SW-620 [7] = assay: Cytotoxicity against human SW620 cells measured after 48 hrs by MTT assay; details: SW-620, 48 h; summary of the method: as §1
A-431 = assay: Cytotoxicity against human A431 cells measured after 48 hrs by MTT assay; details: A-431, 48 h; summary of the method: as §1

| SMILES | IC50 (SiHa) [µM] | Activity (LS-411N) | Activity (HeLa) | IC50 (MCF7 [1]) [µM] | Activity (HepG2 [2]) | IC50 [3] [µM] | Activity (SW-620 [4]) | Activity (MCF7 [5]) | IC50 (HepG2 [6]) [µM] | IC50 (SW-620 [7]) [µM] | IC50 (A-431) [µM] |
| --- | --- | --- | --- | --- | --- | --- | --- | --- | --- | --- | --- |
| CCCCCCCCCCCCNC(=O)[C@@H](NC(=O)c1nccc2ccccc12)[C@@H](C)O | 56.6 | Active | Active | 50.5 | Active | 51.9 | Active | Active | 65.7 | 65.8 | 62.8 |
| CCCCCCCCCCCCCCNC(=O)[C@@H](NC(=O)c1cccs1)[C@@H](C)O | 63 |  |  | 36.1 |  | 21.2 |  |  | 88.4 | 78.4 | 26.4 |
| CCCCCCCCCCCCCCCCCCNC(=O)[C@@H](NC(=O)c1cc2ccccc2[nH]1)[C@@H](C)O | 29.6 |  |  | 35.6 |  | 35.6 |  |  | 89.4 | 23.6 | 81 |
| CCCCCCCCCCCCCCCCCCNC(=O)[C@@H](NS(=O)(=O)c1ccc2ccccc2c1)[C@@H](C)O | 19.9 |  |  | 27.8 |  | 21.2 |  |  | 19.8 | 24.6 | 23.7 |
| CCCCCCCCNC(=O)[C@@H](NC(=O)c1ccco1)[C@@H](C)O |  |  |  | 91.8 |  | 64.7 |  |  |  | 200 | 64.5 |
| CCCCCCCCCCCCNC(=O)[C@@H](NC(=O)/C=C/c1ccccc1)[C@@H](C)O |  |  |  |  |  |  |  |  |  | 200 |  |
| CCCCCCCCCCCCNC(=O)[C@@H](NC(=O)c1cccs1)[C@@H](C)O | 23.9 |  |  | 30.4 |  | 23.3 |  |  | 30.1 | 29.2 | 16.6 |
| CCCCCCCCCCCCNC(=O)[C@@H](NS(=O)(=O)c1cccs1)[C@@H](C)O | 30.9 |  |  | 19.1 |  | 20.1 |  |  | 25.9 | 27.9 | 22 |
| C/C=C/C=C/C(=O)N[C@H](C(=O)NCCCCCCCCCCCCCCCCCC)[C@@H](C)O | > 200 |  |  | 79.6 |  | > 200 |  |  | 284 | 200 | 187 |
| CCCCCCCCCCCCCCCCCCNC(=O)[C@@H](NC(=O)c1cc2ccccc2n1C)[C@@H](C)O |  |  |  | 36.4 |  | 36.4 |  |  |  | 124 | 61 |
| C/C=C/C=C/C(=O)N[C@H](C(=O)NCCCCCCCC)[C@@H](C)O |  | Active | Active |  | Active | 40.4 | Active | Active |  | 200 | 58.2 |
| CCCCCCCCCCCCCCCCCCNC(=O)[C@@H](NC(=O)/C=C/c1ccccc1)[C@@H](C)O | 35.9 |  |  | 39.2 |  | 47.1 |  |  |  | 200 |  |
| CCCCCCCCCCCCCCCCCCNC(=O)[C@@H](NC(=O)c1cc2ccccc2o1)[C@@H](C)O |  |  |  |  |  |  |  |  |  | > 200 | 78.8 |
| CCCCCCCCCCCCCCNC(=O)[C@@H](NC(=O)c1ccccc1)[C@@H](C)O |  |  |  | 24.8 |  | 56 |  |  | 54.2 | 200 |  |
| CCCCCCCCCCCCCCCCCCNC(=O)[C@@H](N)[C@@H](C)O | 39.5 |  |  | 27.4 |  | > 200 |  |  | 44.5 | 21.4 | 21.3 |
| CCCCCCCCCCCCCCNC(=O)[C@@H](NC(=O)c1ccco1)[C@@H](C)O |  |  |  |  |  |  |  |  |  | 200 |  |
| CCCCCCCCNC(=O)[C@@H](NC(=O)c1ccccc1)[C@@H](C)O |  |  |  |  |  | 34.6 |  |  |  | 200 | 61.3 |
| CCCCCCCCCCCCCCNC(=O)[C@@H](NC(=O)c1nccc2ccccc12)[C@@H](C)O | 21.6 |  |  | 22.8 |  | 24.4 |  |  | 28.6 | 30.4 | 23 |
| CCCCCCCCCCCCNC(=O)[C@@H](NC(=O)c1ccccc1)[C@@H](C)O | 63.9 | Active | Active | 36.6 | Active | 75.5 | Active | Active |  | 200 | 41.2 |
| CCCCCCCCCCCCCCCCCCNC(=O)[C@@H](NC(=O)Cc1c[nH]c2ccccc12)[C@@H](C)O | 65.8 |  |  | 37.3 |  | 54.9 |  |  | 57.6 |  | 31.8 |
| CCCCCCCCCCCCCCNC(=O)[C@@H](NC(=O)c1cc2ccccc2[nH]1)[C@@H](C)O | 14.2 |  |  | 15.1 |  | 12.1 |  |  | 10.5 | 15.2 | 12.2 |

| SMILES | IC50 (SiHa) [µM] | Activity (LS-411N) | Activity (HeLa) | IC50 (MCF7 [1]) [µM] | Activity (HepG2 [2]) | IC50 [3] [µM] | Activity (SW-620 [4]) | Activity (MCF7 [5]) | IC50 (HepG2 [6]) [µM] | IC50 (SW-620 [7]) [µM] | IC50 (A-431) [µM] |
| --- | --- | --- | --- | --- | --- | --- | --- | --- | --- | --- | --- |
| CCCCCCCCCCCCCCNC(=O)[C@@H](NS(=O)(=O)c1cccs1)[C@@H](C)O | 20.4 |  |  | 18.7 |  | 11.6 |  |  | 21.6 | 18.4 | 22 |
| CCCCCCCCCCCCCCNC(=O)[C@@H](NC(=O)/C=C/c1ccccc1)[C@@H](C)O | 35.8 |  |  | 64.6 |  | 80.9 |  |  |  | 200 | 64.9 |
| CCCCCCCCCCCCNC(=O)[C@@H](NC(=O)c1cc2ccccc2o1)[C@@H](C)O | 12.8 |  |  | 20.9 |  | 10.5 |  |  | 22.9 | 21.3 | 20 |
| CCCCCCCCCCCCCCCCCCNC(=O)[C@@H](NS(=O)(=O)c1ccc(C)cc1)[C@@H](C)O | 29.8 |  |  | 60.1 |  | 47.9 |  |  | 75.8 | 32.5 | 34 |
| CCCCCCCCNC(=O)[C@@H](NC(=O)/C=C/c1ccccc1)[C@@H](C)O | 41.4 |  |  | 35.1 |  | 25.6 |  |  | 55.6 | 61.4 | 36 |
| C/C=C/C=C/C(=O)N[C@H](C(=O)NCCCCCCCCCCCCCC)[C@@H](C)O |  |  |  | 27.8 |  |  |  |  |  | 200 |  |
| CCCCCCCCCCCCCCCCCCNC(=O)[C@@H](NC(=O)c1nccc2ccccc12)[C@@H](C)O | 51.2 | Active | Active | 30.8 | Active | 49.1 | Active | Active | 96.9 |  | 44.1 |
| CCCCCCCCCCCCCCCCCCNC(=O)[C@@H](NC(=O)c1ccco1)[C@@H](C)O | 13.3 |  |  | 21.4 |  | 52.6 |  |  | 42.3 | > 200 | 19.9 |
| CCCCCCCCCCCCNC(=O)[C@@H](NC(=O)c1cc2ccccc2[nH]1)[C@@H](C)O | 21.2 |  |  | 12.3 |  | 12.3 |  |  | 12 | 18.8 | 10.3 |
| CCCCCCCCCCCCCCNC(=O)[C@@H](NC(=O)c1cc2ccccc2o1)[C@@H](C)O | 14.2 |  |  | 23.4 |  | 9.61 |  |  | 23.4 | 26.7 | 20.1 |
| CCCCCCCCCCCCCCCCCCNC(=O)[C@@H](NC(=O)c1ccccc1)[C@@H](C)O | 38.2 |  |  | 31.8 |  | > 400 |  |  |  | 200 |  |
| CCCCCCCCCCCCNC(=O)[C@@H](NC(=O)c1cc2ccccc2n1C)[C@@H](C)O |  |  |  | 31.3 |  | 31.3 |  |  |  | > 200 |  |
| CCCCCCCCCCCCCCCCCCNC(=O)[C@@H](NC(=O)c1cccs1)[C@@H](C)O |  |  |  | 25.7 |  | 53.5 |  |  | 92 | 200 | 33.3 |
| CCCCCCCCCCCCNC(=O)[C@@H](NS(=O)(=O)c1ccc(C)cc1)[C@@H](C)O | 31.6 |  |  | 31.1 |  | 27.2 |  |  | 25.8 | 25.6 | 25.2 |
| CCCCCCCCCCCCNC(=O)[C@@H](NC(=O)c1ccco1)[C@@H](C)O | 64.3 | Active | Active | 67.5 | Active | 93.5 | Active | Active |  | 87.5 | 92.4 |
| CCCCCCCCNC(=O)[C@@H](NC(=O)c1cccs1)[C@@H](C)O | 91.9 | Active | Active | 72.5 | Active | 60.9 | Active | Active |  |  | 32.1 |
| C/C=C/C=C/C(=O)N[C@H](C(=O)NCCCCCCCCCCCC)[C@@H](C)O |  |  |  | 37.1 |  |  |  |  |  | 200 |  |
| CCCCCCCCNC(=O)[C@@H](NC(=O)c1nccc2ccccc12)[C@@H](C)O | 66 |  |  | 63.2 |  | 22.9 |  |  | 88.2 | 67.8 | 26.9 |
| CCCCCCCCCCCCNC(=O)[C@@H](NC(=O)Cc1c[nH]c2ccccc12)[C@@H](C)O | 13.6 |  |  | 15.5 |  | 20 |  |  | 22.6 | 22 | 23.4 |
| CCCCCCCCCCCCCCCCCCNC(=O)[C@@H](NS(=O)(=O)c1cccs1)[C@@H](C)O |  |  |  | > 200 |  | > 200 |  |  |  | > 200 |  |
